Measurements published in ChEMBL document CHEMBL4715860 (J Med Chem, 2020).
The source made the active and inactive calls. The rule behind the calls is not given here.

Tests used:
[1] = Metabolic stability in Sprague-Dawley rat hepatocytes assessed as parent compound remaining at 5 uM incubated for 3 hrs by LC-MS analysis; format: ADME, cell-based, Hepatocyte; conditions: read-out: Stabilty
How it was run: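 Cryopreserved primary hepatocytes in suspension (CD-1 mouse, Sprague-Dawley rat, Beagle dog, human). Compound diluted from 10 mM DMSO stock to 5 μM final. Sampled at 0, 15, 60, 90 and 180 min, protein precipitated with ACN plus internal standard, supernatant analysed by LC−MS. Run in duplicate. 7-ethoxycoumarin as positive control. Hepatocyte-free medium incubations as negative control.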

[2] = Intrinsic clearance in CD1 mouse hepatocytes assessed per million cells at 5 uM incubated for 3 hrs by LC-MS analysis; format: ADME, cell-based, Hepatocyte; conditions: read-out: CLH
How it was run: (§1)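 Cryopreserved primary hepatocytes in suspension from CD-1 mouse, Sprague-Dawley rat, Beagle dog and human. Compound at 5 μM final (from 10 mM DMSO stock). Samples taken at 0, 15, 60, 90 and 180 min and quenched with ACN plus internal standard. Parent quantified by LC-MS. Hepatocyte-free medium incubations served as negative control; 7-ethoxycoumarin as positive control. Duplicate; CLint per 10^6 cells and t1/2.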

[3] = Intrinsic clearance in Sprague-Dawley rat hepatocytes assessed per million cells at 5 uM incubated for 3 hrs by LC-MS analysis; format: ADME, cell-based, Hepatocyte; conditions: read-out: CLH; how it was run: as §1
[4] = Metabolic stability in CD1 mouse hepatocytes assessed as half-life at 5 uM incubated for 3 hrs by LC-MS analysis; format: ADME, cell-based, Hepatocyte; how it was run: as §1
[5] = Metabolic stability in Sprague-Dawley rat hepatocytes assessed as half-life at 5 uM incubated for 3 hrs by LC-MS analysis; format: ADME, cell-based, Hepatocyte; how it was run: as §1
[6] = Metabolic stability in Beagle dog hepatocytes assessed as half-life at 5 uM incubated for 3 hrs by LC-MS analysis; format: ADME, cell-based, Canis lupus familiaris, Hepatocyte; how it was run: as §1
Rattus norvegicus = assay: In vivo inhibition of PI3Kalpha Sprague-Dawley rat assessed as increase in plasma insulin concentration at 5 mg/kg, po measured after 8 hrs by ELISA; format: functional, organism-based
How it was run: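 Male Sprague Dawley rats dosed orally at 5 mg/kg; plasma insulin and glucose followed over time against vehicle, n = 3, mean ± SEM.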

[7] = Tmax in C57BL/6J mouse plasma at 10 mg/kg, po administered as single dose by mass spectrometry based UHPLC analysis; format: ADME, organism-based
How it was run: (§2)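 Female C57BL/6J mice dosed orally at 10 mg/kg in 20% Captisol, either once or once daily for 4 days with sampling after the last dose on day 4. Plasma and brain concentrations followed over time. Tmax taken from at least 3 time points.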

[8] = AUC (0 to 8 hrs) in C57BL/6J mouse plasma at 10 mg/kg, po administered as single dose by mass spectrometry based UHPLC analysis; format: ADME, organism-based; set-up: time < 8 hr, route oral, dose 10 mg/kg
How it was run: (§3)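 Female C57BL/6J mice, one oral dose of 10 mg/kg in 20% Captisol; plasma and brain levels over time, n = 3 per time point (mean).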

[9] = AUC (0 to 8 hrs) in C57BL/6J mouse plasma at 10 mg/kg, po administered once a day for 4 consecutive days by mass spectrometry based UHPLC analysis; format: ADME, organism-based; set-up: route oral, time 4 day, dose 10 mg/kg
How it was run: (§4)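 Female C57BL/6J mice given 10 mg/kg p.o. in 20% Captisol once daily for 4 consecutive days. Plasma and brain sampled after the final dose on day 4, n = 3 per time point.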

[10] = Clearance in C57BL/6J mouse plasma at 10 mg/kg, po administered once a day for 4 consecutive days by mass spectrometry based UHPLC analysis; format: ADME, organism-based; conditions: time 4 day; how it was run: as §4
[11] = Cmax in C57BL/6J mouse brain at 10 mg/kg, po administered as single dose by mass spectrometry based UHPLC analysis; format: ADME, organism-based; set-up: route oral, dose 10 mg/kg; how it was run: as §3
[12] = Cmax in C57BL/6J mouse brain at 10 mg/kg, po administered once a day for 4 consecutive days by mass spectrometry based UHPLC analysis; format: ADME, organism-based; set-up: route oral, dose 10 mg/kg, time 4 day; how it was run: as §4
[13] = Tmax in C57BL/6J mouse brain at 10 mg/kg, po administered once a day for 4 consecutive days by mass spectrometry based UHPLC analysis; format: ADME, organism-based; conditions: time 4 day; how it was run: as §2
[14] = Cmax in C57BL/6J mouse plasma at 25 mg/kg, po administered as single dose by mass spectrometry based UHPLC analysis; format: ADME, organism-based; set-up: route oral, dose 25 mg/kg
How it was run: (§5)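 One oral dose of 25 mg/kg to female C57BL/6J mice. Plasma and brain concentrations followed over time, n = 3 per time point (mean).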

[15] = Clearance in C57BL/6J mouse plasma at 25 mg/kg, po administered as single dose by mass spectrometry based UHPLC analysis; format: ADME, organism-based; how it was run: as §5
[16] = Cmax in C57BL/6J mouse brain at 25 mg/kg, po administered as single dose by mass spectrometry based UHPLC analysis; format: ADME, organism-based; set-up: route oral, dose 25 mg/kg; how it was run: as §5
[17] = Tmax in C57BL/6J mouse brain at 25 mg/kg, po administered as single dose by mass spectrometry based UHPLC analysis; format: ADME, organism-based
How it was run: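 Female C57BL/6J mice given a single oral dose of 25 mg/kg. Plasma and brain levels followed over time (n = 3 per time point, mean). Tmax is the time of maximal concentration.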

[18] = Elimination half life in C57BL/6J mouse brain at 25 mg/kg, po administered as single dose by mass spectrometry based UHPLC analysis; format: ADME, organism-based; conditions: read-out: beta t1/2 (converted); how it was run: as §5
[19] = AUC (0 to 8 hrs) in C57BL/6J mouse brain at 25 mg/kg, po administered as single dose by mass spectrometry based UHPLC analysis; format: ADME, organism-based; set-up: time < 8 hr, route oral, dose 25 mg/kg; how it was run: as §5
Mus musculus [20] = assay: In vivo inhibition of mTORC1 signalling in C57BL/6J mouse assessed as reduction in RPS6 phosphorylation at S235/236 residue in brain at 25 mg/kg, po measured after 0.5 to 2 hrs by Western blot analysis; format: functional, organism-based; conditions: time 0.5-2 hrs
How it was run: (§6)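 Time course in female C57BL/6J mice after 25 mg/kg p.o.: cortex taken at set time points and western blotted for pS6 and pPKB. Signals quantified against α-tubulin as % of control cortex; n = 3 per time point and n = 9 controls. Brain compound level measured in the same mice.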

Mus musculus [21] = assay: In vivo inhibition of mTORC2 in C57BL/6J mouse assessed as reduction in PKB/Akt phosphorylation at Ser473 in brain at 25 mg/kg, po measured after 0.5 to 2 hrs by Western blot analysis; format: functional, organism-based; conditions: time 0.5-2 hrs; how it was run: as §6
Mus musculus [22] = assay: In vivo inhibition of mTORC2 in C57BL/6J mouse assessed as reduction in PKB/Akt phosphorylation at Ser473 in brain at 25 mg/kg, po measured after 8 hrs by Western blot analysis; format: functional, organism-based; how it was run: as §6
Mus musculus [23] = assay: Protection against Tsc1-GFAP knockout induced mortality in Balb/c mouse assessed as increase in survival rate administered orally twice a day measured post last dose; format: functional, organism-based
How it was run: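 Tsc1GFAPCKO mice (Tsc1 conditionally inactivated mainly in glia). Oral dosing from P21 at 10, 25, 50 mg/kg qd or 50 mg/kg bid, n = 7–10 per group. Controls were vehicle and a comparator at 10 mg/kg. Body weight tracked. Survival followed from P21 to death or censoring at P90, compared by log-rank test.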

Mus musculus [24] = assay: Protection against Tsc1-GFAP knockout induced mortality in Balb/c mouse assessed as increase in survival rate at 50 mg/kg, po administered twice daily; format: functional, organism-based
How it was run: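 Tsc1GFAPCKO mice (conditional Tsc1 inactivation mainly in glia) dosed orally starting at P21, at 10 mg/kg or 50 mg/kg bid (n = 10 and 7). Survival recorded to P90, with censoring at P90. Compared with vehicle and everolimus by log-rank test.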

Compound C[C@@H]1COCCN1c1nc(-c2cnc(N)cc2C(F)F)nc(N2[C@H](C)COC[C@@H]2C)n1 has a remaining at 3 h, 5 µM [1] of 42.3%, a hepatocyte CLint at 5 µM [2] of 4.3 µL/min/1e6 cells and a hepatocyte CLint at 5 µM [3] of 5.3 µL/min/1e6 cells. For the same compound, the half-life at 5 µM [4] was 3.35 h, the half-life at 5 µM [5] was 2.7 h and the half-life at 5 µM [6] was 8.17 h. For the same compound, the inhibition (Rattus norvegicus) was “inactive”, the Tmax [7] was 0.5 h and the AUC(0-t) at 8 h [8] was 2940 ng·h/mL. For the same compound, the AUC at 96 h [9] was 2370 ng·h/mL, the CL/F [10] was 64.9 mL/min/kg and the Cmax [11] was 1420 ng/mL. The Cmax [12] was 1320 ng/mL, the Tmax [13] was 0.5 h and the Cmax [14] was 1830 ng/mL. The CL/F [15] was 40.5 mL/min/kg, the Cmax [16] was 3340 ng/mL and the Tmax [17] was 0.5 h. The half-life [18] was 2.4 h, the AUC(0-t) at 8 h [19] was 17100 ng·h/mL and the inhibition (Mus musculus [20]) was “Active”. The inhibition (Mus musculus [21]) was “Active”, the inhibition (Mus musculus [22]) was “inactive” and the Activity (Mus musculus [23]) was “Dose-dependent effect”. The Activity (Mus musculus [24]) was “Active”.
